Source: ChEMBL document CHEMBL1132583, “Design and synthesis of novel amphiphilic dendritic galactosides for selective targeting of liposomes to the hepatic asialoglycoprotein receptor” (J Med Chem, 1999)

How the values were obtained:
Assay type in all cases: functional, organism-based
Settings in all cases: Microsome
Mus musculus [1] = organism: Mus musculus; experiment: The percent recovery of the addedglycolipid (100 ug) with the liposomes in Mice at 5% w/w of the compound
Summary of the method: (§1)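 Glycolipid (0–50 μg; 5, 10 or 50% w/w) incubated with sonicated [3H]cholesteryl oleate-labeled egg PC liposomes (100 μg phospholipid) for 30 min at 37 °C. Incorporated and free glycolipid separated by FPLC on Superose-6 or Sephacryl S-1000, PBS pH 7.4 eluent, 50 μL/min. Galactose content of fractions measured by galactose oxidase assay. Recovery is given as percent of added glycolipid eluting with liposomes. Mean ± variation, n = 2.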

Mus musculus [2] = organism: Mus musculus; experiment: The percent recovery of the addedglycolipid (100 ug) with the liposomes in Mice at 50% w/w (n = 2); summary of the method: as §1
Mus musculus [3] = organism: Mus musculus; experiment: The percent recovery of the addedglycolipid (100 ug) with the liposomes in Mice at 10% w/w (n = 2); summary of the method: as §1
Mus musculus [4] = experiment: Uptake by the liver liposomes upon intravenous injection in Mice at 50% w/w (n = 2)
Summary of the method: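 Optional asialofetuin preinjection (50 mg/kg) given 1 min before. Liver lobules and blood sampled over time. At 30 min, liver 3H is expressed as % injected dose, corrected for serum radioactivity. Mean ± variation of two experiments.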

Mus musculus [5] = organism: Mus musculus; experiment: The percent recovery of the addedglycolipid (100 ug) with the liposomes in Mice at 5% w/w (n = 2); summary of the method: as §1

SMILES | Recovery (Mus musculus [1]) [%] | Recovery (Mus musculus [2]) [%] | Recovery (Mus musculus [3]) [%] | Uptake (Mus musculus [4]) [%] | Recovery (Mus musculus [5]) [%]
CCCCCCCC/C=C\CCCCCCCC(=O)O[C@H]1CC[C@@]2(C)C(=CC[C@H]3[C@@H]4CC[C@H](C(C)CCC(=O)NCCCC(=O)NCC(=O)NC(COCCC(=O)NCCCNC(=O)CCCCO[C@@H]5O[C@H](CO)[C@H](O)[C@@H](O)[C@H]5O)(COCCC(=O)NCCCNC(=O)CCCCO[C@@H]5O[C@H](CO)[C@H](O)[C@@H](O)[C@H]5O)COCCC(=O)NCCCNC(=O)CCCCO[C@@H]5O[C@H](CO)[C@H](O)[C@@H](O)[C@H]5O)[C@@]4(C)CC[C@@H]32)C1 (stereo partly specified) | 100 | – | – | – | –
CCCCCCCC/C=C\CCCCCCCC(=O)O[C@H]1CC[C@@]2(C)C(=CC[C@H]3[C@@H]4CC[C@H](C(C)C(=O)NCCCC(=O)NCC(=O)NC(COCCC(=O)NCCCNC(=O)CCCCO[C@@H]5O[C@H](CO)[C@H](O)[C@@H](O)[C@H]5O)(COCCC(=O)NCCCNC(=O)CCCCO[C@@H]5O[C@H](CO)[C@H](O)[C@@H](O)[C@H]5O)COCCC(=O)NCCCNC(=O)CCCCO[C@@H]5O[C@H](CO)[C@H](O)[C@@H](O)[C@H]5O)[C@@]4(C)CC[C@@H]32)C1 (stereo partly specified) | 100 | – | – | – | –
CCCCCCCC/C=C\CCCCCCCC(=O)O[C@H]1CC[C@@]2(C)C(CC[C@H]3[C@@H]4CC[C@H](C(C)CCC(=O)NCCCC(=O)NCC(=O)NC(COCCC(=O)NCCCNC(=O)CCCCO[C@@H]5O[C@H](CO)[C@H](O)[C@@H](O)[C@H]5O)(COCCC(=O)NCCCNC(=O)CCCCO[C@@H]5O[C@H](CO)[C@H](O)[C@@H](O)[C@H]5O)COCCC(=O)NCCCNC(=O)CCCCO[C@@H]5O[C@H](CO)[C@H](O)[C@@H](O)[C@H]5O)[C@@]4(C)CC[C@@H]32)C1 (stereo partly specified) | – | 59.4 | 96.5 | 83.5 | 100
